Laboratory results taken from ChEMBL document CHEMBL1156382, “New steroidal alkaloids from an undescribed sponge of the genus Corticium” (2001).
≈ marks a conversion by molar mass, not a printed value. Calls of active or inactive are those of the source. The calls are words filed in the database; no cut-off is given here.

Experiments:
[1] = tested on: K562; assay: Cytotoxicity against human K562 cells; format: functional; conditions: read-out: LC50 (the source's name)
[2] = tested on: Nucleic Acid; assay: Induction of Escherichia coli 16S rRNA cleavage at 10 ug/20 mL by gel electrophoresis; format: nucleic-acid assay
In short: (§1)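 Nucleic acids (double-stranded DNA and 16S rRNA) were isolated from E. coli and exposed to compound at 10 µg/20 mL; cleavage was scored by gel electrophoresis.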

[3] = tested on: Nucleic Acid; assay: Induction of Escherichia coli double stranded DNA cleavage at 10 ug/20 mL by gel electrophoresis; format: nucleic-acid assay; in short: as §1
[4] = tested on: Candida albicans; assay: Antifungal activity against Candida albicans at 25 ug/disk by paper disk method; format: functional; conditions: read-out: IZ
In short: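 Paper disk diffusion against Candida albicans with 25 µg loaded per disk; read-out is the diameter of the clear zone of inhibition, in mm.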

SMILES	CC50 [1]	Activity [2]	Activity [3]	zone of inhibition at 25 µg/disc [4]
CC(C)=C1CCN=C1C[C@@H](C)[C@H]1CC[C@H]2C3=CC[C@H]4[C@@H](O)[C@@H](N(C)C)CC[C@]4(C)[C@H]3CC[C@]12C [LOKYSTEROLAMINE A]	0.9 µg/mL (≈ 1.93 µM)	inactive	inactive	9 mm
CC(C)=C1CC[N+]([O-])=C1C[C@@H](C)[C@H]1CC[C@H]2C3=CC[C@H]4[C@@H](O)[C@@H](N(C)C)CC[C@]4(C)[C@H]3CC[C@]12C [PLAKINAMINE E]	0.2 µg/mL (≈ 0.414 µM)	Active	Active	12 mm
CC(C)=C1CCN=C1C[C@@H](C)[C@H]1CC[C@H]2C3=CC[C@H]4C(=O)[C@@H](N(C)C)CC[C@]4(C)[C@H]3CC[C@]12C [PLAKINAMINE F]	1.3 µg/mL (≈ 2.8 µM)	inactive	inactive	8 mm
